Each block holds one compound with its values, some of them ahead of it.
What was measured:
Rattus norvegicus [1] = organism: Rattus norvegicus; assay: Antiinflammatory activity against adjuvant induced arthritis in male charles river rats; assay type: functional
Rattus norvegicus [2] = organism: Rattus norvegicus; assay: Effective dose required for prevention of nonestablished adjuvant arthritis model wih an oral paw 18-day; assay type: functional; conditions: 432 h
[3] = target: T1, Polyunsaturated fatty acid 5-lipoxygenase (Rattus norvegicus, UniProt P12527); assay: Inhibitory activity against rat basophilic leukemia 5-lipoxygenase
T1 sequence (P12527 whole entry): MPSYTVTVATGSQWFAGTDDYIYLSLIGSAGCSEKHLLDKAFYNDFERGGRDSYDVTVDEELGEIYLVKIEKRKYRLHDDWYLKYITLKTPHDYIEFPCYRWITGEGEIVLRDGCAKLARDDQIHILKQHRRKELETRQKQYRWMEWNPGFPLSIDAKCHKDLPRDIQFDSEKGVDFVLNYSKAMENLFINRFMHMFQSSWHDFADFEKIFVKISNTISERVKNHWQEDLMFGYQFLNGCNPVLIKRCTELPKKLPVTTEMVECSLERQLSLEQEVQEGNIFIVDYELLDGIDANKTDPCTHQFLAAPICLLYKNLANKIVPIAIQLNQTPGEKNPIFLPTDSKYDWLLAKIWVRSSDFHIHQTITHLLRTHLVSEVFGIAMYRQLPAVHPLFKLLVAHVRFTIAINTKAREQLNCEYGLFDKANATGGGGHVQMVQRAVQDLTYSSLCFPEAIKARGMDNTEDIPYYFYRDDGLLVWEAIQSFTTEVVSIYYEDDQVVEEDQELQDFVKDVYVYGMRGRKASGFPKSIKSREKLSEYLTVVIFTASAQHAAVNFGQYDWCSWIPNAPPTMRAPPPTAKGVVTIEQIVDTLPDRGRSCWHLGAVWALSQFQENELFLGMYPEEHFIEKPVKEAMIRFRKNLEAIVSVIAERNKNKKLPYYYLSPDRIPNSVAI

Rattus norvegicus [4] = assay: Safety assessment in adjuvant induced arthritis rat model (AA),day 18,po; assay type: functional; conditions: 432 h, read-out: ED50
[5] = Safety assessment in car paw assay, po; assay type: toxicity
Rattus norvegicus [6] = organism: Rattus norvegicus; assay: Maximum tolerated dose for 12 days in long evans rats; assay type: functional
[7] = Gastrointestinal safety of a compound relative to indomethacin and piroxicam; assay type: ADME
Outline: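 Male Sprague-Dawley rats (~165 g) received a single oral dose of drug or vehicle. Stomach and small intestine were examined for mucosal lesions under a 10× dissecting microscope in coded, randomized order. Any single lesion counted as positive. TD50 was calculated by the moving-average method.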

Mus musculus = organism: Mus musculus; assay: Activity in the mouse oral contact sensitivity model; assay type: functional
Rattus norvegicus [8] = assay: Safety assessment in adjuvant induced arthritis rat model (AA),po; assay type: functional; conditions: for ED50: read-out: ED50
Rattus norvegicus [9] = organism: Rattus norvegicus; assay: Compound was evaluated for 12 day tolerance in long evans rats; assay type: functional
[10] = Maximum blood level reached after an iv dose of 12.2 uM/kg; assay type: ADME, organism-based; set-up: dose 12.2 uM/kg, route intravenous; conditions: in vivo
[11] = Elimination half life at dose of 12.2uM/kg, po; conditions: in vivo
[12] = TD50/ED50 value of the compound; assay type: functional
Outline: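 Ratio of the GI lesion TD50 to the established adjuvant arthritis paw ED50, both measured orally in rats.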

[13] = Elimination half life at dose of 12.2 uM/kg, iv; assay type: ADME, organism-based; conditions: in vivo
[14] = Volume of distribution at dose of 12.2 uM/kg, iv; assay type: ADME, organism-based; conditions: in vivo
[15] = Bioavailability at a dose of 7.1 uM/kg, iv; assay type: ADME, organism-based; conditions: eutheria, in vivo
[16] = Maximum blood level reached after an oral dose of 5.0 mg/kg; assay type: ADME, organism-based; set-up: dose 5 mg/kg, route oral; conditions: in vivo
[17] = Elimination half life at a dose of 7.1 uM/kg, iv; assay type: ADME, organism-based; conditions: in vivo
[18] = Volume of distribution at a dose of 7.1 uM/kg, iv; assay type: ADME, organism-based; conditions: in vivo
[19] = Cmax value at a dose of 7.1 uM/kg, iv; assay type: ADME, organism-based; set-up: dose 7.1 uM/kg, route intravenous; conditions: in vivo
[20] = Elimination half life at a dose of 14.3 uM/kg, po; assay type: ADME, organism-based; conditions: in vivo
[21] = Elimination half life at dose of 14.7 uM/kg oral route; assay type: ADME, organism-based; conditions: in vivo
[22] = Volume of distribution at dose of 14.7 uM/kg intravenous route; assay type: ADME, organism-based; conditions: in vivo
[23] = Maximum blood level reached after an oral dose of 14.7 uM/kg intravenous route; assay type: ADME, organism-based; conditions: in vivo
[24] = Maximum blood level reached after an oral dose 14.7 uM/kg oral route; assay type: ADME, organism-based; set-up: dose 14.7 uM/kg, route oral; conditions: in vivo
[25] = Elimination half life at dose of 14.7 uM/kg intravenous route; assay type: ADME, organism-based; conditions: in vivo

SMILES: Cn1c(Br)c(Br)c(-c2ccc(F)cc2)c1-c1ccc(S(C)(=O)=O)cc1
ED50 (Rattus norvegicus [1]): 4.16 mg/kg

SMILES: CS(=O)(=O)c1ccc(-c2[nH]c(S(C)(=O)=O)cc2-c2ccc(F)cc2)cc1
ED50 (Rattus norvegicus [1]): 36.6 mg/kg

SMILES: CS(=O)(=O)c1ccc(-c2[nH]c(SC#N)cc2-c2ccc(F)cc2)cc1
ED50 (Rattus norvegicus [2]): 7 mg/kg
IC50 [3]: 80 nM
ED50 (Rattus norvegicus [4]): 18.8 µmol/kg
ED30 [5]: 268.5 µM/kg
ED50 (Rattus norvegicus [1]): 3.9 mg/kg
Max tolerated dose (Rattus norvegicus [6]): >418 µM/kg
TD50 [7]: > 335 µmol/kg
ED35 (Mus musculus): 8 mg/kg
ED50 (Rattus norvegicus [8]): 10.5 µmol/kg
no-effect dose (Rattus norvegicus [9]): >418 µM/kg

Cmax [10]: 2.9 uM l-1
half-life [11]: 4.3 h
half-life [13]: 13.7 h
Vd [14]: 10 L/kg
SMILES: Cn1c(Br)cc(-c2ccc(F)cc2)c1-c1ccc(S(C)(=O)=O)cc1
TD50/ED50 [12]: > 100
ED50 (Rattus norvegicus [1]): 1.7 mg/kg
TD50 [7]: > 416 µmol/kg
ED50 (Rattus norvegicus [8]): 3.43 µmol/kg

SMILES: CC(C)Cc1ccc(C(C)C(=O)O)cc1 (stereo not drawn) [IBUPROFEN]
ED50 (Rattus norvegicus [1]): 100 mg/kg

SMILES: Cn1c(Cl)c(Cl)c(-c2ccc(F)cc2)c1-c1ccc(S(C)(=O)=O)cc1
ED50 (Rattus norvegicus [1]): 5 mg/kg

SMILES: Cn1c(SC#N)cc(-c2ccc(F)cc2)c1-c1ccc(S(C)(=O)=O)cc1
ED50 (Rattus norvegicus [1]): > 27 mg/kg

SMILES: CS(=O)(=O)c1ccc(-c2[nH]c(S(=O)(=O)O)cc2-c2ccc(F)cc2)cc1.c1ccncc1
ED50 (Rattus norvegicus [1]): 12.7 mg/kg

SMILES: CCCCC1C(=O)N(c2ccccc2)N(c2ccccc2)C1=O [PHENYLBUTAZONE]
ED50 (Rattus norvegicus [1]): 10 mg/kg

SMILES: CS(=O)(=O)c1ccc(-c2[nH]c([N+](=O)[O-])cc2-c2ccc(F)cc2)cc1
ED50 (Rattus norvegicus [1]): 9 mg/kg

F [15]: 1
Cmax [16]: 2.3 uM l-1
half-life [17]: 6.1 h
Vd [18]: 9 L/kg
Cmax [19]: 1.4 uM l-1
half-life [20]: 5.8 h
SMILES: CS(=O)(=O)c1ccc(-c2[nH]c(Cl)cc2-c2ccc(F)cc2)cc1
TD50/ED50 [12]: 70
ED50 (Rattus norvegicus [1]): 0.5 mg/kg
TD50 [7]: 100 µmol/kg
ED30 (Rattus norvegicus [8]): 1.43 µM/kg

half-life [21]: 17.3 h
Vd [22]: 5.7 L/kg
Cmax [23]: 4.1 uM l-1
Cmax [24]: 2.9 uM l-1
half-life [25]: 13.7 h
SMILES: CS(=O)(=O)c1ccc(-c2[nH]c(C#N)cc2-c2ccc(F)cc2)cc1
TD50/ED50 [12]: > 100
ED50 (Rattus norvegicus [1]): 1.3 mg/kg
TD50 [7]: > 381 µmol/kg
ED50 (Rattus norvegicus [8]): 3.82 µmol/kg

SMILES: CS(=O)(=O)c1ccc(-c2[nH]c(Cl)c(Br)c2-c2ccc(F)cc2)cc1
ED50 (Rattus norvegicus [1]): 3.4 mg/kg

SMILES: CCOC(=O)CCCCn1c(Cl)cc(-c2ccc(F)cc2)c1-c1ccc(S(C)(=O)=O)cc1
ED50 (Rattus norvegicus [1]): > 100 mg/kg

SMILES: CS(=O)(=O)c1ccc(-c2[nH]c(I)c(I)c2-c2ccc(F)cc2)cc1
ED50 (Rattus norvegicus [1]): 41.3 mg/kg
